Data set [1] deals with Signal transducer and activator of transcription 3 (Homo sapiens) (UniProt P40763). As to the kind of experiment: Inhibition of STAT3 transcriptional activity in human oncostatin M-stimulated HeLa cells at 10 uM after 24 hrs by luciferase reporter gene assay. It is filed as cell-based. Summed up: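 HeLa cells carrying a STAT3-luciferase reporter pretreated with DMSO or compound (10 µM) for 24 h, stimulated with oncostatin M 10 ng/mL for 5 h, then luciferase reporter activity measured.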
Signal transducer and activator of transcription 3 (Homo sapiens), sequence (P40763 whole entry): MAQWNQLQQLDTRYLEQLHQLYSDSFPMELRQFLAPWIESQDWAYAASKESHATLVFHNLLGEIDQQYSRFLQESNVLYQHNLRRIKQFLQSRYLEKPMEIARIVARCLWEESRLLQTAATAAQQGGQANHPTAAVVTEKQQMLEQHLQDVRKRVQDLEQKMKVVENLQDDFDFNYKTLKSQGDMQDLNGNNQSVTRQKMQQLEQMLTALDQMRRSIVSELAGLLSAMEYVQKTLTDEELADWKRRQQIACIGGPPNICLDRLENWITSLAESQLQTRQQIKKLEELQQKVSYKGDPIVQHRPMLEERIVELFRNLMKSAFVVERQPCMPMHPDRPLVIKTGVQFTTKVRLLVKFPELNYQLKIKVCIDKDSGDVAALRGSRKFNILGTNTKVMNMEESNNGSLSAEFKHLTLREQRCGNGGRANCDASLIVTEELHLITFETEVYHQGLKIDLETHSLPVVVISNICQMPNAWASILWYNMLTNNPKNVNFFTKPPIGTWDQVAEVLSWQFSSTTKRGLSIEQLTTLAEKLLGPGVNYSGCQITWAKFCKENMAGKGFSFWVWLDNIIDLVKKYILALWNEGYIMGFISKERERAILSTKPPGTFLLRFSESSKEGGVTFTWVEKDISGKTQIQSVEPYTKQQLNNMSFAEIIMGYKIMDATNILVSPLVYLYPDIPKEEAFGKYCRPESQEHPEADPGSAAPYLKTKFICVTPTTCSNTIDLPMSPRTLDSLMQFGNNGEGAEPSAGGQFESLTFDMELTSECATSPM
(In general: A reporter such as luciferase makes a cellular process visible.)

Data set [2] shares this target. In words: Inhibition of STAT3 phosphorylation in human MCF10A cells transformed with H-ras at 10 uM after 24 hrs by Western blot analysis. It is filed as cell-based. The settings on record: MCF-10A. Summed up: (§1)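 Immunoblot of STAT3 phosphorylation in MCF10A-ras cells after 24 h treatment at 5 and 10 µM (analogs at 10 µM). In a thiol-reducing arm, cells got 0.5 mM DTT for 1 h before 10 µM compound for 24 h.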
In general terms: In western blotting, separated proteins are transferred to a membrane and probed.

Data set [3] shares this target. As to the kind of experiment: Inhibition of STAT3 phosphorylation in human MCF10A cells transformed with H-ras at 5 to 10 uM after 24 hrs by Western blot analysis. It is filed as cell-based. The settings on record: MCF-10A. In outline: as §1
The target is the same in data set [4]. In words: Inhibition of STAT3 phosphorylation in human MCF10A cells transformed with H-ras at 1 to 10 uM after 24 hrs by Western blot analysis. The conditions noted are these: MCF-10A. It is filed as cell-based. Summed up: (§2)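 MCF10A-ras cells treated at the indicated concentrations for 24 h; lysates immunoblotted for p-STAT3, total STAT3 and p-STAT1.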
The target in data set [5] is T1, Signal transducer and activator of transcription 1-alpha/beta (Homo sapiens) (UniProt P42224).
T1 sequence (whole entry): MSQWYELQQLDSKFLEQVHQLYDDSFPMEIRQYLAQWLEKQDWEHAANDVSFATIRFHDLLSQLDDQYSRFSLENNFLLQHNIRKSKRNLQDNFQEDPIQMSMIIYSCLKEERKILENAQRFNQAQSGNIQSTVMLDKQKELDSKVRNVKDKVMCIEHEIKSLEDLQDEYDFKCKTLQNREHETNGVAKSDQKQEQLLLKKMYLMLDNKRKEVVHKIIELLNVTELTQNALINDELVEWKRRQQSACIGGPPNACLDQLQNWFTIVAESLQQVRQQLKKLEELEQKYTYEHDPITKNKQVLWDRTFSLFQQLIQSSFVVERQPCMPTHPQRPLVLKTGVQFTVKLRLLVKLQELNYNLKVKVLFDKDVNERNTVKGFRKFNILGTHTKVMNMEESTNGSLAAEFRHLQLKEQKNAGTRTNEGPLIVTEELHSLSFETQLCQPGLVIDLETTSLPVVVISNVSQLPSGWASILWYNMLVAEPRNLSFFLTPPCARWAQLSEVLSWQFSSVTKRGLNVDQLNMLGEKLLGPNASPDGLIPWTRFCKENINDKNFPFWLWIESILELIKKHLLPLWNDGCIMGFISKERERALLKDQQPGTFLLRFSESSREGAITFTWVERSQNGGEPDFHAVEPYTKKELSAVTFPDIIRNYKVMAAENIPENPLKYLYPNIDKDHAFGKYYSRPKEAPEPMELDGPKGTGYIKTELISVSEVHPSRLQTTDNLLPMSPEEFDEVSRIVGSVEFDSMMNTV
As to the kind of experiment: Inhibition of STAT1 phosphorylation in human MCF10A cells transformed with H-ras at 1 to 10 uM after 24 hrs by Western blot analysis. Type of data set: cell-based. The conditions noted are these: MCF-10A. Summed up:
as §2

The nature of data set [6]: Cytotoxicity against wild type human MCF10A cells at 2 uM after 24 hrs. It is filed as cell-based. The conditions noted are these: mcf-10a. In outline: (§3)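 MCF10A and MCF10A-ras cells exposed to each inhibitor for 24 h, then cytotoxicity measured.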
Another data set concerns MCF-10A. In words: Cytotoxicity against human MCF10A cells transformed with H-ras at 2 uM after 24 hrs. Type of data set: functional, cell-based. In outline:
as §3

In the next data set the test system is MCF7. As to the kind of experiment: Cytotoxicity against human MCF7 cells at 1 to 5 uM after 24 hrs. Type of data set: functional, cell-based. Summed up:
(§4)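 MCF7 and MDA-MB-231 breast cancer cells treated at the indicated concentrations for 24 h; viability then assessed.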

The next data set concerns MDA-MB-231. In words: Cytotoxicity against human MDA-MB-231 cells at 1 to 5 uM after 24 hrs. Type of data set: functional, cell-based. Summed up:
as §4

The target of data set [7] is Signal transducer and activator of transcription 3 (Homo sapiens) (UniProt P40763). In words: Binding to STAT3 in human MCF10A cells transformed with H-ras at 5 to 30 uM after 24 hrs using HRP-streptavidin by Western blot analysis. The settings on record: MCF-10A.

Active and inactive are the calls of the source. The rule behind the calls is not given here.

Regarding `COc1ccc(C(C)C(=O)c2ccc3c(c2OC)C=CC(C)(C)O3)cc1OC` (centres undefined), the inhibition entry in data set [1] and in [2] was “inactive” throughout.
With `C=C(c1ccc(OC)c(OC)c1)C(O)c1ccc2c(c1OC)C=CC(C)(C)O2` (centres undefined), in data set [1], the inhibition entry is “inactive”.
With `C=C(C(=O)c1ccc2c(c1OC)C=CC(C)(C)O2)c1ccc(OC)c(OC)c1`, the inhibition result in data set [1], in [3] and in data set [4] was “Active” throughout. For the same compound, the inhibition result in data set [5] is “inactive”. Also, the Activity entry in data set [6] is “Non-toxic”. For the same compound, the outcome in the data set with MCF-10A, in the data set with MCF7 and with MDA-MB-231 was Active.
In the case of `COc1ccc(CC(=O)c2ccc3c(c2OC)C=CC(C)(C)O3)cc1OC`, the inhibition entry in [1] and in [2] was “inactive” throughout.
In the case of `C=C(C(=O)c1ccc2c(c1OC)C=CC(C)(C)O2)c1ccc(OC/C=C/CNC(=O)CCCC[C@@H]2SC[C@@H]3NC(=O)N[C@@H]32)c(OC)c1`, the binding entry in [7] was “Active”.
